Measured values gathered from unrelated publications.
Lines come from different studies, so protocols differ. pIC50: −log10 of the molar value.
PRSS1: Serine protease 1 (PRSS1, Bos taurus, UniProt P00760)
CA9: Carbonic anhydrase 9 (CA9, Homo sapiens, UniProt Q16790)
PKN1: Serine/threonine-protein kinase N1 (PKN1, Homo sapiens, UniProt Q16512)
HDAC9: Histone deacetylase 9 (HDAC9, Homo sapiens, UniProt Q9UKV0)
HCK: Tyrosine-protein kinase HCK (HCK, Homo sapiens, UniProt P08631)
PADI4: Protein-arginine deiminase type-4 (PADI4, Homo sapiens, UniProt Q9UM07)

The pIC50 of `Cc1nc2ccc(Cl)cc2c(=O)n1NC(=O)CCl` is reported as 4.01 (PRSS1; enzyme activity; inhibitor).
With `NS(=O)(=O)c1ccc(NC(=O)COC(=O)C(=Cc2cccs2)c2cccs2)cc1` the pIC50 was 6.49 (CA9; enzyme activity; inhibitor).
With `Cc1nc2ccc(Br)cc2c(=O)n1/N=C/c1ccc(C(=O)O)cc1` the pIC50 was 3.67 (PRSS1; enzyme activity; inhibitor).
`COc1ccc(C2=NN(C3CCCCCC3)C(=O)[C@@H]3CC=CC[C@H]23)cc1-c1ccc(C(=O)NCC(N)=O)cc1` (relative stereo) gave a pIC50 of 6.00 (3',5'-cyclic-AMP phosphodiesterase 4C (PDE4C, Homo sapiens, UniProt Q08493); enzyme activity; inhibitor).
The pIC50 of `O=C(c1ccc(Nc2nccc(-c3cc4ccccc4s3)n2)cc1)N1CCC(N2CCCC2)CC1` is reported as 7.31 (PKN1; enzyme activity; inhibitor).
`COc1cc(/C=N/n2c(C)nc3ccc(Br)cc3c2=O)ccc1O` has a pIC50 of 4.33 (PRSS1; enzyme activity; inhibitor).
For `Nc1ccc(-c2ccncc2)cc1NC(=O)N1CCCC1`, the pIC50 was less than 4.48 (HDAC9; enzyme activity; inhibitor).
With `CNC(=O)c1cc2c(Oc3ccc(NC(=O)C4(C(=O)Nc5ccc(F)cc5)CC4)cc3)ccnc2cc1OC` the pIC50 was 7.62 (HCK; enzyme activity; inhibitor; radiometric).
With `CC1Cc2c(-c3cn(C)nn3)cccc2N1Cc1ccoc1C(=O)Nc1ccc(S(N)(=O)=O)cc1` (stereo not drawn) the pIC50 was 7.95 (CA9; enzyme activity; inhibitor).
With `COc1ccc2cc(/C=N/n3c(C)nc4ccc(Br)cc4c3=O)ccc2c1` the pIC50 was 4.39 (PRSS1; enzyme activity; inhibitor).
`O=C(NS(=O)(=O)c1ccc(COc2ccccc2)cc1)c1cccc(-c2cc(Cl)cc(Cl)c2)c1` has a pIC50 of 5.29 (Induced myeloid leukemia cell differentiation protein Mcl-1 (MCL1, Homo sapiens, UniProt Q07820); ligand displacement; FP).
`CCNC(=O)[C@H](CCCNC(=N)CCl)NC(=O)c1ccccc1` has a pIC50 of 5.39 (PADI4; enzyme activity; inhibitor).
The pIC50 of `CC1(COc2ccc3c(c2)ncn3-c2ccc3cccc(N4CCC(N)CC4)c3n2)COC1` is reported as 7.66 (PKN1; enzyme activity; inhibitor).
The pIC50 of `CCn1c(-c2nc3ccc(C(=O)N4CCCC(N)C4)cc3n2C)cc2ccccc21` (stereo not drawn) is reported as less than 4.00 (PADI4; ligand displacement; FP).
For `Cc1cc(C(=O)N2CCN(Cc3nc(-c4ccc(Cl)cc4)no3)CC2)ccc1S(N)(=O)=O`, the pIC50 was 7.09 (CA9; enzyme activity; inhibitor).
`Cc1cnc(-c2ccc(-c3ccc(NC(=O)Nc4c(F)cc(F)cc4F)cc3F)c3c2C(=O)NC3)[nH]1` has a pIC50 of 8.60 (HCK; enzyme activity; inhibitor).
For `CCCC[C@H](NC(=O)[C@H](C)c1c(C)[nH]c2ccc(O)cc12)c1ncc(-c2cc3ccccc3nc2OC)[nH]1`, the pIC50 was less than 4.35 (HDAC9; enzyme activity; inhibitor).
The pIC50 of `CCS(=O)(=O)c1cccc(-c2cc(C(=O)NC3CCN(C)CC3)c(C)c3[nH]c4ncc(C)cc4c23)c1` is reported as 7.07 (PKN1; enzyme activity; inhibitor).
`COc1ccc(C(=O)N2CCCC(C(=O)Nc3cc(S(N)(=O)=O)ccc3O)C2)c2ccccc12` (stereo not drawn) has a pIC50 of 5.58 (CA9; enzyme activity; inhibitor).
With `CCOCc1nc(O)c(-c2nnc(Cc3ccc(Cl)cn3)o2)c(O)c1-c1c(OC)cccc1OC` the pIC50 was less than 4.52 (Histamine H1 receptor (HRH1, Homo sapiens, UniProt P35367); ligand displacement; radioligand).
`NS(=O)(=O)c1ccc(NC(=O)COC(=O)c2c3c(nc4ccccc24)C(=Cc2ccco2)CCC3)cc1` has a pIC50 of 7.02 (CA9; enzyme activity; inhibitor).
With `COCCOc1ccc2c(c1)ncn2-c1ccc2cccc(N3CCC(N)CC3)c2n1` the pIC50 was 7.44 (PKN1; enzyme activity; inhibitor).
`NS(=O)(=O)c1ccc(NC2=NC(=O)/C(=C\c3ccc(C(=O)O)cc3)S2)cc1` gave a pIC50 of 6.91 (CA9; enzyme activity; inhibitor).
With `CC1Cc2cc(-c3cn(C)nn3)ccc2N1Cc1ccoc1C(=O)Nc1ccc(S(N)(=O)=O)cc1` (stereo not drawn) the pIC50 was 6.88 (CA9; enzyme activity; inhibitor).
`CCc1ccc(/C=N/n2c(C)nc3ccc(C)cc3c2=O)s1` has a pIC50 of 3.65 (PRSS1; enzyme activity; inhibitor).
With `COC(=O)C1CCCCN1C(=O)c1cccc(NC(=O)CSc2ccc(S(N)(=O)=O)cc2)c1` (stereo not drawn) the pIC50 was 7.04 (CA9; enzyme activity; inhibitor).
With `C[C@@H](N)[C@H]1CC[C@H](C(=O)Nc2ccncc2)CC1` the pIC50 was 6.13 (PKN1; enzyme activity; inhibitor).
For `COc1ccc2c(Oc3ccc4c(C(=O)Nc5ccccc5N)cccc4c3)ccnc2c1`, the pIC50 was less than 5.00 (Inward rectifier potassium channel 2 (KCNJ2, Homo sapiens, UniProt P63252); ion current; inhibitor).
`O=c1c(O)c(-c2ccc(O)c(O)c2)oc2cc(O)cc(O)c12` gave a pIC50 of 6.28 (Sulfotransferase 1A1 (SULT1A1, Homo sapiens, UniProt P50225); enzyme activity; inhibitor).
`O=C(O)c1ccc(-c2c[nH]c3ncc(-c4ccccc4)cc23)cc1C1CCCC1` gave a pIC50 of 6.66 (PKN1; enzyme activity; inhibitor).
The pIC50 of `COc1cc2c(c(OC)c1OC)-c1c(cc3c(c1OC)OCO3)[C@H](OC(=O)c1ccccc1)[C@@](C)(O)[C@@H](C)C2` is reported as 6.23 (Cytochrome P450 3A5 (CYP3A5, Homo sapiens, UniProt P20815); enzyme activity; inhibitor; 15 min; pH 7.4).
`CC(OC(=O)C1CCCN(C(=O)c2ccc(Cl)cc2)C1)C(=O)Nc1ccc(S(N)(=O)=O)cc1` (stereo not drawn) has a pIC50 of 7.37 (CA9; enzyme activity; inhibitor).
`CN1CCC(Nc2nc(Nc3ccc(Oc4ccccc4)cc3)c3c(=O)[nH]cc(Br)c3n2)CC1` has a pIC50 of 7.00 (PKN1; enzyme activity; inhibitor).
`CN/C(=N/CCSCc1nc[nH]c1C)NC#N` gave a pIC50 of 4.66 (Solute carrier family 22 member 7 (SLC22A7, Homo sapiens, UniProt Q9Y694); transporter uptake; inhibitor).
The pIC50 of `O=C(Nc1ccncc1)c1cc2ccccc2o1` is reported as 5.16 (Amine oxidase [flavin-containing] B (MAOB, Homo sapiens, UniProt P27338); enzyme activity; inhibitor; fluorescence).
`CN1CCN(c2ccc(Nc3ncc4cc(C#N)c(=O)n(C5CCCC5)c4n3)cc2)CC1` has a pIC50 of 7.00 (Ribosomal protein S6 kinase alpha-6 (RPS6KA6, Homo sapiens, UniProt Q9UK32); enzyme activity; inhibitor).
The pIC50 of `COc1ccc(S(=O)(=O)N2Cc3cc(O)c(O)cc3CC2C(=O)NO)cc1` (stereo not drawn) is reported as less than 6.00 (Matrix metalloproteinase-9 (MMP9, Homo sapiens, UniProt P14780); enzyme activity; inhibitor).
`Clc1ccc(C2(c3ccc(-c4cn[nH]c4)cc3)CCNCC2)cc1` has a pIC50 of 7.31 (PKN1; enzyme activity; inhibitor).
The pIC50 of `N#C/C(=C\c1ccc(-c2cc(Cl)ccc2Cl)o1)C(=O)Nc1cccc2ncccc12` is reported as less than 4.00 (NAD-dependent protein deacylase sirtuin-5, mitochondrial (SIRT5, Homo sapiens, UniProt Q9NXA8); enzyme activity; inhibitor; HPLC).
